Assay results pooled from the literature.
Each line is one published result; the experiments were not run side by side.
Target: Myosin light chain kinase, smooth muscle (MYLK, Homo sapiens, UniProt Q15746)

O=C(NCCCN1CCOCC1)c1ccc(Nc2nccc(-c3cc4ccccc4s3)n2)cc1  remaining binding (binding, competition with immobilised ligand; 1 µM): 94%
COc1cccc(CNC(=O)c2nc3scc(COCc4ccc(C(=O)O)cc4)c3c(=O)[nH]2)c1  remaining binding (cell-free assay, competition with immobilised ligand; 1 µM): 100%
O=C(NCCCN1CCOCC1)c1ccc(Nc2ncc(Cl)c(-c3ccc(Cl)s3)n2)cc1  remaining binding (binding, competition with immobilised ligand; 1 µM): 89%
Cc1cc(C)c(-n2ccn3nc(-c4cccnc4)cc23)cc1NC(=O)c1cc(C#N)cc(S(F)(F)(F)(F)F)c1  remaining binding (cell-free assay, competition with immobilised ligand; 0.1 µM): 57.7%
c1cnn2ncc(-c3ccnc(N4CCC45COC5)n3)c2c1  remaining binding (binding; 1 µM): 84%
C=CC(=O)N1CCC(C(=O)NCC(=O)N2CCN(c3nc(-c4cnc(N)nc4C(F)F)nc(N4CCOCC4)n3)CC2)CC1  remaining binding (binding, competition with immobilised ligand; 1 µM): 61%
CN(C)c1nccc(-c2cnc3ncccn23)n1  remaining binding (binding; 1 µM): 94%
CCN1CCN(Cc2ccc(C(=O)Nc3ccc(C)c(Oc4ccc5c(c4)CC(=O)N5)c3)cc2C(F)(F)F)CC1  remaining binding (binding, competition with immobilised ligand; 1 µM): 100%
O=C(NCc1ncc(C(F)(F)F)cc1Cl)c1ccc2c(c1)C1(CCS(=O)(=O)CC1)[C@H](C1CC1)N2S(=O)(=O)c1ccc(F)cc1  remaining binding (cell-free assay, competition with immobilised ligand; 1 µM): 77%
N[C@@H]1CCN(c2nccc(-c3cnn4ncccc34)n2)C1  remaining binding (binding; 1 µM): 100%
NS(=O)(=O)c1cc(NC(=O)C2(c3ccccc3Cl)CC2)ccc1Oc1cccc(Cl)c1  remaining binding (cell-free assay, competition with immobilised ligand; 1 µM): 72%
CN(c1nccc(-c2cnn3ncccc23)n1)C1CC1  remaining binding (binding; 1 µM): 100%
COc1cnc(Nc2cccc(S(N)(=O)=O)c2)nc1N1CCN(c2ccccc2)CC1  remaining binding (binding, competition with immobilised ligand; 1 µM): 70%
Nc1ncc2c(n1)-c1c([nH]c3ccc(C#CC4CC4)cc13)CCCC2  remaining binding (binding, competition with immobilised ligand; 1 µM): 92%
FC(F)(F)c1ccc2c(c1)nc(-c1cccnc1)n2C1CC1  remaining binding (cell-free assay, competition with immobilised ligand; 1 µM): 100%
O=C(c1ccc(Nc2ncc(Cl)c(-c3cc4ccccc4s3)n2)cc1)N1CCC(N2CCCC2)CC1  remaining binding (binding, competition with immobilised ligand; 1 µM): 54%
O=C(Nc1c[nH]nc1C(=O)NC1CCNCC1)c1cc(F)cc(F)c1  remaining binding (binding, competition with immobilised ligand; 1 µM): 100%
F[C@@H]1CCN(c2nccc(-c3cnn4ncccc34)n2)C1  remaining binding (binding; 1 µM): 72%
CC(=O)c1c(NS(C)(=O)=O)c2cc(-c3ccc(Cl)cc3)c(-c3ccc(Cl)cc3Cl)nc2n(C)c1=O  remaining binding (cell-free assay, competition with immobilised ligand; 1 µM): 93%
CN(C)c1ncc(F)c(-c2cnn3ncccc23)n1  remaining binding (binding; 1 µM): 98%
CNC(=O)[C@@H]1CC[C@@H](n2c(-c3ccc4cnccc4c3)nc3ccc(C(=O)NCc4cccc(C(N)=O)c4)cc32)C1  remaining binding (binding, competition with immobilised ligand; 1 µM): 100%
